Test results reported in ChEMBL document CHEMBL1821706, “Unprecedented citrinin trimer tricitinol B functions as a novel topoisomerase IIα inhibitor” (J Med Chem, 2011).

Experiments:
KB [1] = assay: Drug resistance index, ratio of IC50 for vincristine-resistant human KB cells to IC50 for human KB cells; format: functional
KB [2] = assay: Cytotoxicity against vincristine-resistant human KB cells over expressing P-glycoprotein after 72 hrs by SRB assay; format: functional, cell-based
Summary of the method: (§1)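 Adherent human tumour lines were seeded and exposed in triplicate to graded compound concentrations at 37 °C for 72 h. Growth was read by sulforhodamine B staining. IC50 (50% growth inhibition) was obtained by the Logit method from at least three independent experiments and reported as mean ± SD.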

KB [3] = assay: Cytotoxicity against human KB cells after 72 hrs by SRB assay; format: functional, cell-based; summary of the method: as §1
HL-60 = assay: Cytotoxicity against human HL60 cells after 72 hrs by MTT assay; format: functional, cell-based; settings: HL-60, 72 h
Summary of the method: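 Cells were treated in triplicate with graded concentrations for 72 h at 37 °C and read by MTT. IC50 is the concentration giving 50% growth inhibition, derived by the Logit method from at least three independent experiments and given as mean ± SD.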

HCT-116 = assay: Cytotoxicity against human HCT116 cells after 72 hrs by SRB assay; format: functional, cell-based; settings: HCT-116, 72 h; summary of the method: as §1

Question: For CC[C@]1(O)C[C@H]2CN(CCc3c([nH]c4ccccc34)[C@@](C(=O)OC)(c3cc4c(cc3OC)N(C=O)[C@H]3[C@@](O)(C(=O)OC)[C@H](OC(C)=O)[C@]5(CC)C=CCN6CC[C@]43[C@@H]65)C2)C1 [VINCRISTINE], which “Ratio IC50” value (KB [1]) is on record?
Answer: 55.97

Question: What about the IC50 (KB [2]) of the same compound?
Answer: 1.29 µM

Question: What about the IC50 (KB [3]) of the same compound?
Answer: 0.02 µM

Question: What does the source list for CO[C@@]12O[C@H](C)[C@@H](C)C1=C(C)C1=C(C2=O)[C@@H]2O[C@H](C)[C@@H](C)c3c(C)c(O)cc(c32)O1 [PENICITRINOL F]?
Answer: IC50 (HL-60): > 10 µM; IC50 (KB [3]): > 10 µM; IC50 (HCT-116): > 10 µM

Question: What does the source list for COC1O[C@H](C)[C@@H](C)c2c(C)c(O)c3c(c21)Oc1cc(O)c(C)c2c1[C@H]3O[C@H](C)[C@H]2C (stereo partly drawn) [DICITRINOL A]?
Answer: IC50 (HL-60): 5.98 µM; IC50 (KB [3]): 5.05 µM; IC50 (HCT-116): 4.54 µM

Question: How did the IC50 (HL-60) turn out when COC1O[C@H](C)[C@@H](C)c2c(C)c3c(c(O)c21)[C@@H]1O[C@H](C)[C@@H](C)c2c(C)c(O)cc(c21)O3 (stereo partly drawn) [DICITRINOL B] was run?
Answer: 6.06 µM

Question: And the IC50 (KB [3])?
Answer: 5.15 µM

Question: What about the IC50 (HCT-116) of the same compound?
Answer: 5.8 µM

Question: Which results are given for CO[C@@]12Oc3cc(O)c(C)c([C@H](C)[C@@H](C)O)c3C=C1C(=O)C(C)=C1[C@H](C)[C@@H](C)O[C@]12O [PENICITRINOL G]?
Answer: IC50 (HL-60): > 10 µM; IC50 (KB [3]): > 10 µM; IC50 (HCT-116): > 10 µM

Question: With Cc1c(O)c2c(c3c1[C@H](C)[C@@H](C)O3)Oc1cc(O)c(C)c3c1[C@H]2O[C@H](C)[C@H]3C [PENICITRINOL A] as the compound, how does the IC50 (HL-60) read?
Answer: > 10 µM

Question: And the IC50 (KB [3])?
Answer: > 10 µM

Question: What about the IC50 (HCT-116) of the same compound?
Answer: > 10 µM

Question: Which IC50 (HL-60) does the source give for Cc1oc2c(c1C)c(C)c(O)c1c3c4c(c(C)c(=O)cc-4oc12)[C@H](C)[C@@H](C)O3 [PENICITRINONE B] here?
Answer: > 10 µM

Question: What about the IC50 (KB [3]) of the same compound?
Answer: > 10 µM

Question: And the IC50 (HCT-116)?
Answer: > 10 µM

Question: Which results are given for Cc1c2c(c3oc4cc(=O)c(C)c5c-4c(c3c1O)O[C@H](C)[C@H]5C)CO[C@H](C)[C@H]2C [OXODICITRINOL A]?
Answer: IC50 (HL-60): 8.91 µM; IC50 (KB [3]): > 10 µM; IC50 (HCT-116): > 10 µM

Question: How did the IC50 (HL-60) turn out when CO[C@H]1O[C@H](C)[C@@H](C)c2c(C)c(O)c3c(c21)Oc1c([C@H]2O[C@H](C)[C@@H](C)c4c(C)c(O)cc(O)c42)c(O)c(C)c2c1[C@H]3O[C@H](C)[C@H]2C [TRICITRINOL A] was run?
Answer: 8.17 µM

Question: And the IC50 (KB [3])?
Answer: > 10 µM

Question: What about the IC50 (HCT-116) of the same compound?
Answer: 8.57 µM

Question: Which results are given for Cc1c(O)cc(O)c2c1[C@H](C)[C@@H](C)OC2 [DECARBOXYDIHYDROCITRININ]?
Answer: IC50 (HL-60): > 10 µM; IC50 (KB [3]): > 10 µM; IC50 (HCT-116): > 10 µM

Question: For CO[C@@]12O[C@H](C)[C@@H](C)C1=C(C)C(=O)C1=C2Oc2cc(O)c(C)c3c2[C@H]1O[C@H](C)[C@H]3C [PENICITRINOL B], which IC50 (HL-60) is on record?
Answer: > 10 µM

Question: What about the IC50 (KB [3]) of the same compound?
Answer: > 10 µM

Question: And the IC50 (HCT-116)?
Answer: > 10 µM

Question: Which results are given for CC1=C2[C@H](C)[C@@H](C)O[C@@]2(O)[C@]2(O)Oc3cc(O)c(C)c([C@H](C)[C@@H](C)O)c3C=C2C1=O [PENICITRINOL H]?
Answer: IC50 (HL-60): > 10 µM; IC50 (KB [3]): > 10 µM; IC50 (HCT-116): > 10 µM

Question: What does the source list for CC1=C2C(=CO[C@H](C)[C@H]2C)C(O)=C(C(=O)O)C1=O [CITRININ]?
Answer: IC50 (HL-60): > 10 µM; IC50 (KB [3]): > 10 µM; IC50 (HCT-116): > 10 µM

Question: With Cc1c2c(c3oc4cc(=O)c(C)c5c-4c(c3c1O)O[C@H](C)[C@H]5C)O[C@H](C)[C@H]2C [DICITRININ A] as the compound, how does the IC50 (HL-60) read?
Answer: > 10 µM

Question: What about the IC50 (KB [3]) of the same compound?
Answer: > 10 µM

Question: And the IC50 (HCT-116)?
Answer: > 10 µM

Question: For Cc1c(O)c(C(=O)O)c(O)c2c1[C@H](C)[C@@H](C)OC2=O [DIHYDROCITRINONE], which IC50 (HL-60) is on record?
Answer: > 10 µM

Question: What about the IC50 (KB [3]) of the same compound?
Answer: > 10 µM

Question: What about the IC50 (HCT-116) of the same compound?
Answer: > 10 µM

Question: Which IC50 (HL-60) does the source give for Cc1c(O)cc(O)cc1[C@H](C)[C@@H](C)O [PHENOL A] here?
Answer: > 10 µM

Question: What about the IC50 (KB [3]) of the same compound?
Answer: > 10 µM

Question: And the IC50 (HCT-116)?
Answer: > 10 µM
